Test results reported in ChEMBL document CHEMBL1772988, “(-)-Epigallocatechin-3-O-gallate induces nonapoptotic cell death in leukemia cells independent of the 67 kDa laminin receptor” (2011).
Activity calls are given as the source filed them. The rule behind the calls is not given here.

Assays:
HL-60 [1] = assay: Cytotoxicity against human HL60 cells assessed as cell growth inhibition after 7 days by trypan blue based microscopic analysis; assay type: functional
Outline: (§1)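 Cells seeded at 2 × 10^3 cells/mL in culture medium with 1 nM–10 μM compound and cultured 7 days. HL60 and Raji were grown in RPMI 1640, K562 in F-12, UT-7 in IMDM with TPO 10 ng/mL; all media had 10% heat-inactivated FBS, 37 °C, 5% CO2. Viable trypan blue-excluding cells counted by hemacytometer; growth rate = viable treated/viable untreated. Means ± SD.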

Raji [2] = assay: Cytotoxicity against human Raji cells assessed as cell growth inhibition after 7 days by trypan blue based microscopic analysis; assay type: functional; outline: as §1
K562 [3] = assay: Cytotoxicity against human K562 cells assessed as cell growth inhibition at 10 uM after 7 days by trypan blue based microscopic analysis; assay type: functional; outline: as §1
UT7 = assay: Cytotoxicity against human UT7 cells assessed as cell growth inhibition at 10 uM after 7 days by trypan blue based microscopic analysis; assay type: functional; outline: as §1
K562 [4] = assay: Induction of 67 kDa laminin receptor expression in human K562 cells after 24 hrs by flow cytometry analysis; assay type: functional, cell-based
Outline: (§2)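 Untreated cells seeded at 1 × 10^5 cells/mL and grown 24 h. Harvested cells labelled with mouse anti-67 LR IgM in 0.5% BSA/PBS for 1 h on ice, then anti-mouse IgM-FITC for 30 min at 4 °C in the dark. Read by flow cytometry.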

HL-60 [5] = assay: Induction of 67 kDa laminin receptor expression in human HL60 cells after 24 hrs by flow cytometry analysis; assay type: functional, cell-based; outline: as §2
HL-60 [6] = assay: Induction of myeloperoxidase expression in human HL60 cells after 24 hrs by flow cytometry; assay type: functional
Outline: (§3)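 Untreated cells seeded at 1 × 10^5 cells/mL and grown 24 h. Fixed/permeabilised with Cytofix/Cytoperm for 20 min on ice. Stained with mouse anti-MPO mAb (1% v/v) for 1 h at room temperature, then goat anti-mouse IgG-FITC (1% v/v) for 1 h in the dark. Basal intracellular MPO read by flow cytometry.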

Raji [7] = assay: Induction of myeloperoxidase expression in human Raji cells after 24 hrs by flow cytometry; assay type: functional; outline: as §3
K562 [8] = assay: Induction of myeloperoxidase expression in human K562 cells after 24 hrs by flow cytometry; assay type: functional; outline: as §3
HL-60 [9] = assay: Induction of intracellular reactive oxygen species production in human HL60 cells at 10 uM after 1 to 3 hrs by flow cytometry; assay type: functional, cell-based
Outline: (§4)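 Cells treated with 10 μM EGCG for 1 and 3 h. Then 1 × 10^5 cells stained with 5 μM H2-DCFDA for 25 min at 37 °C, washed and resuspended in PBS. Oxidised-probe fluorescence read by flow cytometry. Means ± SD of more than three separate experiments.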

Raji [10] = assay: Induction of intracellular reactive oxygen species production in human Raji cells at 10 uM after 1 to 3 hrs by flow cytometry; assay type: functional, cell-based; outline: as §4
K562 [11] = assay: Induction of intracellular reactive oxygen species production in human K562 cells at 10 uM after 1 to 3 hrs by flow cytometry; assay type: functional, cell-based; outline: as §4
HL-60 [12] = assay: Growth inhibition against human HL60 cells assessed as cell viability at 10 uM after 48 hrs by trypan blue based microscopic analysis in presence of superoxide dismutase; assay type: functional
Outline: (§5)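 Raji cells were seeded at 1 × 10^5 cells/mL and HL60 at 5 × 10^4 cells/mL. Medium held SOD (5 U/mL), catalase (30 U/mL) or both, plus 10 μM EGCG, for 48 h. Viable cells counted after trypan blue by hemacytometer; growth rate relative to untreated. Means ± SD of more than three experiments in triplicate wells.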

Raji [13] = assay: Growth inhibition against human Raji cells assessed as cell viability at 10 uM after 48 hrs by trypan blue based microscopic analysis in presence of superoxide dismutase; assay type: functional; outline: as §5
HL-60 [14] = assay: Growth inhibition against human HL60 cells assessed as cell viability at 10 uM after 48 hrs by trypan blue based microscopic analysis in presence of catalase; assay type: functional; outline: as §5
Raji [15] = assay: Growth inhibition against human Raji cells assessed as cell viability at 10 uM after 48 hrs by trypan blue based microscopic analysis in presence of catalase; assay type: functional; outline: as §5
HL-60 [16] = assay: Cell cycle arrest in human HL60 cells by assessed as accumulation at subG1 phase at 10 uM using propidium iodide staining by flow cytometry; assay type: functional
Outline: (§6)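 Cells treated with 10 μM EGCG for 48 h, with or without SOD (5 U/mL) plus catalase (30 U/mL) in the medium. Harvested cells permeabilised in PBS with 0.1% Triton X-100 for 5 min on ice, stained with propidium iodide (50 μg/mL), and analysed by flow cytometry for sub-G1 fraction.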

HL-60 [17] = assay: Cell cycle arrest in human HL60 cells by assessed as accumulation at subG1 phase at 10 uM using propidium iodide staining by flow cytometry in presence of superoxide dismutase and catalase; assay type: functional; outline: as §6
Raji [18] = assay: Cell cycle arrest in human Raji cells by assessed as accumulation at subG1 phase at 10 uM using propidium iodide staining by flow cytometry; assay type: functional; outline: as §6
Raji [19] = assay: Cell cycle arrest in human Raji cells by assessed as accumulation at subG1 phase at 10 uM using propidium iodide staining by flow cytometry in presence of superoxide dismutase and catalase; assay type: functional; outline: as §6
HL-60 [20] = assay: Growth inhibition against human HL60 cells assessed as cell viability at 10 uM after 24 hrs by trypan blue based microscopic analysis; assay type: functional
Raji [21] = assay: Growth inhibition against human Raji cells assessed as cell viability at 10 uM after 24 hrs by trypan blue based microscopic analysis; assay type: functional
Raji [22] = assay: Induction of apoptosis in human Raji cells assessed as necrotic cells at 10 uM after 6 hrs by measuring phosphatidylserine translocation using annexin V-FITC/propidium iodide staining by FACS (reference value: 3.4 %); assay type: functional
Raji [23] = assay: Induction of apoptosis in human Raji cells assessed as early apoptotic cells at 10 uM after 6 hrs by measuring phosphatidylserine translocation using annexin V-FITC/propidium iodide staining by FACS (reference value: 3.7 %); assay type: functional
Raji [24] = assay: Induction of apoptosis in human Raji cells assessed as late apoptotic or secondary necrotic cells at 10 uM after 6 hrs by measuring phosphatidylserine translocation using annexin V-FITC/propidium iodide staining by FACS (reference value: 2.2 %); assay type: functional
Raji [25] = assay: Induction of apoptosis in human Raji cells assessed as early apoptotic cells at 10 uM after 12 hrs by measuring phosphatidylserine translocation using annexin V-FITC/propidium iodide staining by FACS (reference value: 3.7 %); assay type: functional
Raji [26] = assay: Induction of apoptosis in human Raji cells assessed as necrotic cells at 10 uM after 12 hrs by measuring phosphatidylserine translocation using annexin V-FITC/propidium iodide staining by FACS (reference value: 3.4 %); assay type: functional
Raji [27] = assay: Induction of apoptosis in human Raji cells assessed as late apoptotic or secondary necrotic cells at 10 uM after 12 hrs by measuring phosphatidylserine translocation using annexin V-FITC/propidium iodide staining by FACS (reference value: 2.2 %); assay type: functional
Raji [28] = assay: Induction of apoptosis in human Raji cells assessed as necrotic cells at 10 uM after 24 hrs by measuring phosphatidylserine translocation using annexin V-FITC/propidium iodide staining by FACS (reference value: 3.4 %); assay type: functional
Raji [29] = assay: Induction of apoptosis in human Raji cells assessed as early apoptotic cells at 10 uM after 24 hrs by measuring phosphatidylserine translocation using annexin V-FITC/propidium iodide staining by FACS (reference value: 3.7 %); assay type: functional
Raji [30] = assay: Induction of apoptosis in human Raji cells assessed as late apoptotic or secondary necrotic cells at 10 uM after 24 hrs by measuring phosphatidylserine translocation using annexin V-FITC/propidium iodide staining by FACS (reference value: 2.2 %); assay type: functional
Raji [31] = assay: Induction of apoptosis in human Raji cells assessed as necrotic cells at 10 uM by measuring phosphatidylserine translocation using annexin V-FITC/propidium iodide staining by FACS; assay type: functional, cell-based; conditions: TDE = time-dependent effect
HL-60 [32] = assay: Induction of apoptosis in human HL60 cells assessed as intracellular caspase-3 activation after 24 hrs (reference value: 1.3 %); assay type: functional
HL-60 [33] = assay: Induction of apoptosis in human HL60 cells assessed as intracellular caspase-3 activation after 48 hrs (reference value: 1.3 %); assay type: functional
Raji [34] = assay: Induction of apoptosis in human Raji cells assessed as intracellular caspase-3 activation after 24 hrs (reference value: 3.4 %); assay type: functional
Raji [35] = assay: Induction of apoptosis in human Raji cells assessed as intracellular caspase-3 activation after 48 hrs (reference value: 3.4 %); assay type: functional
HL-60 [36] = assay: Growth inhibition against human HL60 cells assessed as cell viability at 10 uM preincubated with N-acetyl-L-cysteine for 30 mins measured after 48 hrs by trypan blue based microscopic analysis; assay type: functional
Outline: (§7)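 Cells preincubated 30 min at 37 °C with 10 mM NAC, then seeded (Raji 1 × 10^5, HL60 5 × 10^4 cells/mL) and treated with 10 μM EGCG for 48 h. Viable cells were counted after trypan blue exclusion by hemacytometer. Growth rate = viable treated/viable untreated cells. Means ± SD of more than three experiments in triplicate wells.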

Raji [37] = assay: Growth inhibition against human Raji cells assessed as cell viability at 10 uM preincubated with N-acetyl-L-cysteine for 30 mins measured after 48 hrs by trypan blue based microscopic analysis; assay type: functional; outline: as §7
HL-60 [38] = assay: Growth inhibition against human HL60 cells assessed as cell viability at 10 uM after 48 hrs by trypan blue based microscopic analysis in presence of superoxide dismutase and catalase; assay type: functional; outline: as §5
Raji [39] = assay: Growth inhibition against human Raji cells assessed as cell viability at 10 uM after 48 hrs by trypan blue based microscopic analysis in presence of superoxide dismutase and catalase; assay type: functional; outline: as §5

O=C(O[C@@H]1Cc2c(O)cc(O)cc2O[C@@H]1c1cc(O)c(O)c(O)c1)c1cc(O)c(O)c(O)c1 [EPIGALOCATECHIN GALLATE]
growth inhibition (GI) (HL-60 [1]): Dose-dependent effect
growth inhibition (GI) (Raji [2]): Dose-dependent effect
growth inhibition (GI) (K562 [3]): inactive
growth inhibition (GI) (UT7): inactive
Activity (K562 [4]): Active
Activity (HL-60 [5]): Active
Activity (HL-60 [6]): 49.2%
Activity (Raji [7]): 4.5%
Activity (K562 [8]): 14.3%
Activity (HL-60 [9]): inactive
Activity (Raji [10]): inactive
Activity (K562 [11]): inactive
growth inhibition (GI) (HL-60 [12]): Active
growth inhibition (GI) (Raji [13]): Active
growth inhibition (GI) (HL-60 [14]): Active
growth inhibition (GI) (Raji [15]): Active
Activity (HL-60 [16]): 45.9%
Activity (HL-60 [17]): 2.6%
Activity (Raji [18]): 3.8%
Activity (Raji [19]): 5.9%
Activity (HL-60 [20]): Active
Activity (Raji [21]): Active
Activity (Raji [22]): 5.3%
Activity (Raji [23]): 5.1%
Activity (Raji [24]): 4.5%
Activity (Raji [25]): 7.7%
Activity (Raji [26]): 6.7%
Activity (Raji [27]): 7.8%
Activity (Raji [28]): 14.9%
Activity (Raji [29]): 8.5%
Activity (Raji [30]): 13%
Activity (Raji [31]): tde
Activity (HL-60 [32]): 2.7%
Activity (HL-60 [33]): 4.2%
Activity (Raji [34]): 3.5%
Activity (Raji [35]): 5.4%
growth inhibition (GI) (HL-60 [36]): Active
growth inhibition (GI) (Raji [37]): Active
growth inhibition (GI) (HL-60 [38]): inactive
growth inhibition (GI) (Raji [39]): inactive
